# Published values pooled from the literature.
# Compare with care: the assays were run in different laboratories.
# Organism: Staphylococcus aureus
SMILES,test,test system,conditions,measurement,result
CC1(C)S[C@@H]2[C@H](NC(=O)[C@H](N)c3ccccc3)C(=O)N2[C@H]1C(=O)O,"microbial growth, agar dilution",ATCC25923,26.93 µM,inhibition,100%
CN[C@H](CC(C)C)C(=O)N[C@H]1C(=O)N[C@@H](CC(N)=O)C(=O)N[C@H]2C(=O)N[C@H]3C(=O)N[C@H](C(=O)N[C@H](C(=O)O)c4cc(O)cc(O)c4-c4cc3ccc4O)[C@H](O)c3ccc(c(Cl)c3)Oc3cc2cc(c3O[C@@H]2O[C@H](CO)[C@@H](O)[C@H](O)[C@H]2O[C@H]2C[C@](C)(N)[C@H](O)[C@H](C)O2)Oc2ccc(cc2Cl)[C@H]1O,"microbial growth, disc diffusion",ATCC29213,"62.5 µg/disc, 24 h",inhibition zone,18 mm
CC(C)c1nn(-c2nc3ccc(Cl)cc3s2)c2c1C(=O)c1ccccc1-2,"microbial growth, well diffusion",NCIM5021,500 µg/mL,inhibition zone,11 mm
O=C(O)CN1C(=O)/C(=C/c2c3ccccc3c(-c3ccc(N(c4ccccc4)c4ccccc4)cc3)c3ccccc23)NC1=S,"microbial killing, broth dilution",ATCC43300,,MBC,> 1000 µg/mL
Cc1nn(-c2nc3ccccc3s2)c2c1C(=O)c1ccccc1-2,"microbial growth, well diffusion",NCIM5021,125 µg/mL,inhibition zone,9 mm
COC(=O)c1sc(C(C)(C)C)cc1NC(=O)Nc1ccccc1,microbial growth,NCTC8325,,MIC,> 100 µM
O=C1NC(=S)S/C1=C\c1ccc(-c2ccc(N(c3ccccc3)c3ccccc3)cc2)c2ccccc12,"microbial killing, broth dilution",ATCC25923,,MBC,> 1000 µg/mL
FC(F)(F)c1ccc(Nc2nc3ccc(Oc4ccnc(-c5ncc(C(F)(F)F)[nH]5)c4)cc3[nH]2)cc1,microbial growth,NCTC8325,,MIC,> 30 µM
CCOC(=O)C1=C(C)N2NC(C)(c3ccccc3O)N(C(Cc3c[nH]c4ccccc34)C(=O)O)C2=NC1c1ccc(Cl)cc1 (centres unmarked),microbial growth,ATCC25923,"15 µg/mL, 24 h",inhibition zone,30 mm
COc1c(N2C[C@@H]3CCCN[C@@H]3C2)c(F)cc2c(=O)c(C(=O)O)cn(C3CC3)c12,microbial growth,ATCC700699,,MIC90,0.24 µg/mL
Cc1ccc2nc(-n3nc(CC(C)C)c4c3-c3ccccc3C4=O)sc2c1,"microbial growth, well diffusion",NCIM5021,125 µg/mL,inhibition zone,11 mm
O=C(Sc1cccccc1=O)c1ccccc1C(F)(F)F,"microbial growth, broth dilution",ATCC29213,,MIC80,100 µM
CNC(=O)c1cc(Oc2ccc(NC(=O)Nc3ccc(Cl)c(C(F)(F)F)c3)cc2)ccn1,microbial growth,NCTC8325,,MIC,3 µM
O=C(Sc1cccccc1=O)c1ccc(C(F)(F)F)cc1,"microbial growth, broth dilution",ATCC29213,,MIC80,> 100 µM
O=C(O)CN1C(=O)/C(=C/c2ccc(-c3ccc(N(c4ccccc4)c4ccccc4)cc3)c3ccccc23)SC1=S,"microbial killing, broth dilution",ATCC6538,,MBC,> 1000 µg/mL
C#CCCCCCCCCCCCC(O)CC(O)CO (centres unmarked),"microbial growth, broth dilution",ATCC33591 MRSA,drug-resistant strain,IC50,86.3 µg/mL
O=c1cc(N2CCOCC2)oc2c(-c3cccc4c3sc3ccccc34)cccc12,microbial growth,NCTC8325,,MIC,> 30 µM
O=C(O)CN1C(=O)/C(=C/c2ccc(-c3ccc(N(c4ccccc4)c4ccccc4)cc3)cc2)SC1=S,"microbial killing, broth dilution",ATCC6538,,MBC,7.8 µg/mL
Cc1nn(-c2nc3ccc(Br)cc3s2)c2c1C(=O)c1ccccc1-2,"microbial growth, well diffusion",NCIM5021,1000 µg/mL,inhibition zone,12 mm
Cc1csc(-c2nnc(Nc3ccc(Oc4ncccc4-c4ccnc(N)n4)cc3)c3ccccc23)c1,microbial growth,NCTC8325,,MIC,> 30 µM
CC(C)Cc1nn(-c2nc3ccc(Cl)cc3s2)c2c1C(=O)c1ccccc1-2,"microbial growth, well diffusion",NCIM5021,250 µg/mL,inhibition zone,10 mm
O=c1cccccc1Sc1cccccc1=O,"microbial growth, broth dilution",ATCC29213,,MIC80,> 100 µM
O=C1NC(=S)S/C1=C\c1ccc(-c2ccc(N(c3ccccc3)c3ccccc3)cc2)cc1,"microbial killing, broth dilution",ATCC6538,,MBC,> 1000 µg/mL
N=C(N)NC(=N)NCCc1ccccc1,microbial growth,NCTC8325,,MIC,> 30 µM
O=C1NC(=S)S/C1=C\c1c2ccccc2c(-c2ccc(N(c3ccccc3)c3ccccc3)cc2)c2ccccc12,"microbial killing, broth dilution",ATCC43300,,MBC,> 1000 µg/mL
CC(C)c1ccc(O)c(=O)cc1,"microbial growth, broth dilution",ATCC29213,,MIC80,66.7 µM
COc1c(C)c(OCc2ccccc2)c(C)c(O)c1C(=O)/C=C/c1ccccc1,"microbial killing, broth dilution",ATCC25923,,MBC,> 5000 µg/mL
COc1ccc2nc(-n3nc(C(C)C)c4c3-c3ccccc3C4=O)sc2c1,"microbial growth, well diffusion",NCIM5021,1000 µg/mL,inhibition zone,11 mm
O=C1c2c(O)ccc(O)c2C(=O)c2c(NCCNCCO)ccc(NCCNCCO)c21,microbial growth,NCTC8325,,MIC,> 30 µM
O=C(O)CN1C(=O)/C(=C/c2ccc(-c3ccc(N(c4ccccc4)c4ccccc4)cc3)c3ccccc23)NC1=S,"microbial killing, broth dilution",ATCC25923,,MBC,> 1000 µg/mL
CC(C)c1nn(-c2nc3ccc(Br)cc3s2)c2c1C(=O)c1ccccc1-2,"microbial growth, well diffusion",NCIM5021,1000 µg/mL,inhibition zone,12 mm
O=C(Cc1ccccc1)Sc1cccccc1=O,"microbial growth, broth dilution",ATCC29213,,MIC80,> 100 µM
CCCCCCCCCCCCCC(O)CC(O)CO (centres unmarked),"microbial growth, broth dilution",ATCC29213,,IC50,17.2 µg/mL
CC(C(=O)O)N1C2=NC(c3ccc(Cl)cc3)c3c([nH]c(=O)[nH]c3=O)N2NC1(C)c1ccccc1O (centres unmarked),microbial growth,ATCC25923,"10 µg/mL, 24 h",inhibition zone,14 mm
C=CCCCCCCCCCCCC(O)CC(O)CO (centres unmarked),"microbial growth, broth dilution",ATCC29213,,IC50,> 200 µg/mL
Cc1nn(-c2nc3ccc(Cl)cc3s2)c2c1C(=O)c1ccccc1-2,"microbial growth, well diffusion",NCIM5021,250 µg/mL,inhibition zone,10 mm
O=C(Nc1ccc(Cl)c(C(F)(F)F)c1)N1CCC(F)(F)CC1,microbial growth,NCTC8325,24 h,MIC,10 µM
O=C(O)CN1C(=O)/C(=C/c2c3ccccc3c(-c3ccc(N(c4ccccc4)c4ccccc4)cc3)c3ccccc23)SC1=S,"microbial killing, broth dilution",ATCC25923,,MBC,> 1000 µg/mL
